Measurements as given in article PMC4607046 (Journal of the American Chemical Society, 2015).
≈ marks a conversion by molar mass, not a printed value.

Assays:
[1] = test system: PBP1 (pbpA antisense, MRSA COL); test: Antisense sensitization, pbpA antisense in MRSA COL; format: cell-based, S. aureus; settings: xylose induction
[2] = test system: PBP2a (pbp2a antisense, MRSA COL); test: Antisense sensitization, pbp2a antisense in MRSA COL; format: cell-based, S. aureus; settings: xylose induction
[3] = test system: S. aureus ATCC 29213; test: MIC, in vitro antibacterial activity; format: cell-based, Staphylococcus aureus
[4] = test system: E. faecium; test: MIC, ESKAPE panel; format: cell-based, Enterococcus faecium
[5] = test system: Gram-negative bacteria of our panel; test: Antibacterial activity, E. coli and ESKAPE panel; format: cell-based; settings: Gram-negative bacteria of the E. coli/ESKAPE panel
[6] = test system: S. aureus NRS128; test: MIC, in vitro antibacterial activity; format: cell-based; settings: Staphylococcus aureus, MSSA|NRS128
[7] = test system: S. aureus NRS70; test: MIC, in vitro antibacterial activity; format: cell-based; settings: Staphylococcus aureus, MRSA|NRS70
[8] = test system: S. aureus NRS123; test: MIC, in vitro antibacterial activity; format: cell-based; settings: Staphylococcus aureus, MRSA|NRS123
[9] = test system: S. aureus NRS100; test: MIC, in vitro antibacterial activity; format: cell-based; settings: Staphylococcus aureus, MRSA|NRS100
[10] = test system: S. aureus NRS119; test: MIC, in vitro antibacterial activity; format: cell-based; settings: Staphylococcus aureus, MRSA|NRS119
[11] = test system: S. aureus NRS120; test: MIC, in vitro antibacterial activity; format: cell-based; settings: Staphylococcus aureus, MRSA|NRS120
[12] = test system: S. aureus VRS1; test: MIC, in vitro antibacterial activity; format: cell-based; settings: Staphylococcus aureus, MRSA
[13] = test system: S. aureus VRS2; test: MIC, in vitro antibacterial activity; format: cell-based; settings: Staphylococcus aureus, MRSA
[14] = test system: S. epidermidis ATCC 35547; test: MIC, in vitro antibacterial activity; format: cell-based; settings: Staphylococcus epidermidis, ATCC35547
[15] = test system: HepG2 cells; test: XTT cell proliferation assay; format: cell-based; settings: Homo sapiens, HepG2, read-out: IC50, XTT cell proliferation assay
[16] = Alkylating agent test
[17] = Glutathione adduct formation; format: in vitro ADME
[18] = Hemolysis of red blood cells; format: cell-based
[19] = Stability in mouse plasma; format: in vitro ADME
[20] = Metabolic stability in rat S9; format: in vitro ADME; settings: liver S9
[21] = Metabolic stability in human S9; format: in vitro ADME; settings: liver S9
[22] = Water solubility; format: physicochemical
Summary of the method: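 Test compound tested as its sodium salt, dissolved in water.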

[23] = Pharmacokinetics after single iv or po dose; format: in vivo, mice
[24] = test system: S. aureus ATCC 29213 cell-wall biosynthesis; test: Macromolecular synthesis assay, cell wall; format: cell-based, Staphylococcus aureus; settings: 2 at 0.5 MIC
Summary of the method: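 Logarithmic-phase S. aureus ATCC 29213 was treated with test compound at 1/2 MIC. Peptidoglycan synthesis was followed as D-[2,3-3H]-alanine incorporation into cell wall, with fosfomycin (16 μg/mL) as control. Maximum inhibition was taken at 120 min.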

[25] = test system: S. aureus ATCC 29213 DNA synthesis; test: Macromolecular synthesis assay, DNA; format: cell-based, Staphylococcus aureus; settings: 0.5 MIC
Summary of the method: (§1)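 Logarithmic-phase S. aureus ATCC 29213 was exposed to test compound at 1/2 MIC, and incorporation of radiolabeled precursors was monitored: [methyl-3H]-thymidine (DNA), [5,6-3H]-uridine (RNA) and L-[4,5-3H]-leucine (protein). Controls were ciprofloxacin 0.5 μg/mL (DNA), rifampicin 8 ng/mL (RNA) and tetracycline 31 ng/mL (protein). Maximum inhibition was taken at 80 min for DNA and at 120 min for RNA and protein.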

[26] = test system: S. aureus ATCC 29213 RNA synthesis; test: Macromolecular synthesis assay, RNA; format: cell-based, Staphylococcus aureus; settings: 0.5 MIC
Summary of the method: as §1

[27] = test system: S. aureus ATCC 29213 protein synthesis; test: Macromolecular synthesis assay, protein; format: cell-based, Staphylococcus aureus; settings: 0.5 MIC
Summary of the method: as §1

[28] = test system: T7 transcription; test: In vitro transcription assay, T7 transcription kit; format: biochemical
[29] = test system: E. coli S30 extract translation; format: biochemical; settings: β-galactosidase assay system
[30] = biological target: PBP2a (Staphylococcus aureus, UniProt P07944); test: Bocillin FL competition assay, purified recombinant PBP2a; format: binding, S. aureus
Summary of the method: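 Recombinant purified PBP2a (1 μM) was labeled with fluorescent Bocillin FL (20 μM) in the presence of increasing amounts of test compound (μg/mL). Competition was read as loss of fluorescence labeling of the active site, and an apparent IC50 was derived.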

[31] = biological target: PBP2a allosteric site (Staphylococcus aureus, UniProt P07944); test: Intrinsic fluorescence quenching of oxacillin-acylated PBP2a; format: binding, S. aureus
Summary of the method: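 PBP2a intrinsic fluorescence was excited at 280 nm and emission spectra were scanned while test compound was titrated to the final concentrations shown. Kd came from nonlinear regression of the change in maximum fluorescence intensity, averaged over three experiments.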

[32] = Staphylococcus aureus, ATCC29213|MSSA
[33] = experiment with meropenem control

Sequence of PBP2a allosteric site (P07944 whole entry): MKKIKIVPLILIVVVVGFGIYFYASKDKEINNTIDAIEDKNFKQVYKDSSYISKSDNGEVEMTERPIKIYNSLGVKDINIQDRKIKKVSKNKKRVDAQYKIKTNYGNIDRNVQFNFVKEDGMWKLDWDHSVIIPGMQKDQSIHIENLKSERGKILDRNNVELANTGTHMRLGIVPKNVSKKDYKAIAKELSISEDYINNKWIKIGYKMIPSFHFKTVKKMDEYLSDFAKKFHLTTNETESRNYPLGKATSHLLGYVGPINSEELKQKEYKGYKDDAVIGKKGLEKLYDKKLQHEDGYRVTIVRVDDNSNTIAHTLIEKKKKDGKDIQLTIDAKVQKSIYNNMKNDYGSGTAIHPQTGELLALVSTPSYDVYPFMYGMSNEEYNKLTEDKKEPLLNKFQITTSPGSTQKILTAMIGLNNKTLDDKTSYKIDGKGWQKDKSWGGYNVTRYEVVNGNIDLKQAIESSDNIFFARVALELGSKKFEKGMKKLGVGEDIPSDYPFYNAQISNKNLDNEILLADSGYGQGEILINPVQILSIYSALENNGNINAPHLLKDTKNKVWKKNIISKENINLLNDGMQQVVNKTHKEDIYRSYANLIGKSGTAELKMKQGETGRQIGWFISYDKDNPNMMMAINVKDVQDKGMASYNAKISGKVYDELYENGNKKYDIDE
Sequence of PBP2a (P07944 whole entry): as above

SMILES: CCO/N=C(\C(=O)N[C@@H]1C(=O)N2C(C(=O)[O-])=C(Sc3nc(-c4cc[n+](C)cc4)cs3)CS[C@H]12)c1nsc(N)n1 [ceftaroline]
- sensitization on attenuation of PBP1 expression [1]: sensitized the strain
- sensitization on attenuation of PBP2a expression [2]: sensitized the strain

SMILES: N#Cc1ccc(/C=C/c2nc3ccccc3c(=O)n2-c2cccc(C(=O)O)c2)cc1 [compound 1]
- MIC ([3]; S. aureus ATCC 29213, quality control MSSA strain): 2 µg/mL (≈ 5.08 µM)
- MIC [4]: 16 µg/mL (≈ 40.7 µM)
- activity against Gram-negative bacteria [5]: did not have activity

SMILES: N#Cc1ccc(/C=C/c2nc3ccccc3c(=O)n2-c2cccc(C(=O)O)c2)cc1 [compound 2, (E)-3-(3-carboxyphenyl)-2-(4-cyanostyryl)quinazolin-4(3H)-one]
- MIC [3, 32]: 2 µg/mL (≈ 5.08 µM)
- MIC [6]: 4 µg/mL (≈ 10.2 µM)
- MIC [7]: 2 µg/mL (≈ 5.08 µM)
- MIC [8]: 2 µg/mL (≈ 5.08 µM)
- MIC [9]: 16 µg/mL (≈ 40.7 µM)
- MIC [10]: 8 µg/mL (≈ 20.3 µM)
- MIC [11]: 8 µg/mL (≈ 20.3 µM)
- MIC [12]: 16 µg/mL (≈ 40.7 µM)
- MIC [13]: 2 µg/mL (≈ 5.08 µM)
- MIC [14]: 1 µg/mL (≈ 2.54 µM)
- IC50 [15]: 63 ± 1 µg/mL (≈ 160 µM)
- alkylating agent [16]: not an alkylating agent
- glutathione adduct formation [17]: did not form glutathione adducts
- hemolysis at 50 μg/mL [18]: < 1%
- half-life in mouse plasma [19]: 141 h
- remaining at 1 h [20]: 100%
- remaining at 1 h [21]: 100%
- solubility [22]: 8000 µg/mL (≈ 20300 µM)
- maximum concentration ([23]; mice, single 10 mg/kg oral (po) dose): 1.29 µg/mL
- time plasma levels sustained above MIC ([23]; mouse, in vivo, iv, 10 mg/kg): 2 h
- clearance ([23]; mouse, plasma, iv, 10 mg/kg): 6.87 mL/min/kg
- half-life ([23]; mouse, plasma, iv, 10 mg/kg): > 20 h
- half-life ([23]; mouse, plasma, po, 10 mg/kg): > 20 h
- inhibition of cell-wall biosynthesis (D-[2,3-3H]-alanine incorporation) ([24]; experiment with fosfomycin control, fosfomycin 16 μg/mL, 120 min): 51 ± 12%
- inhibition of cell-wall biosynthesis (D-[2,3-3H]-alanine incorporation) [24, 33]: 61 ± 4%
- effect on replication (DNA synthesis, [methyl-3H]-thymidine incorporation) [25]: did not significantly affect
- effect on transcription (RNA synthesis, [5,6-3H]-uridine incorporation) [26]: did not significantly affect
- effect on translation (protein synthesis, L-[4,5-3H]-leucine incorporation) [27]: did not significantly affect
- inhibition of in vitro transcription [28]: did not show inhibition
- inhibition of in vitro translation [29]: did not show inhibition
- IC50 [30]: 356 µM
- sensitization on attenuation of PBP1 expression [1]: sensitized the strain
- sensitization on attenuation of PBP2a expression [2]: sensitized the strain
- Kd [31]: 17.5 µM

SMILES: C[C@@H](O)[C@H]1C(=O)N2C(C(=O)O)=C(SCCN=CN)C[C@H]12 [imipenem]
- sensitization on attenuation of PBP1 expression [1]: sensitized the strain
- sensitization on attenuation of PBP2a expression [2]: sensitized the strain

SMILES: CC(=O)NC[C@H]1CN(c2ccc(N3CCOCC3)c(F)c2)C(=O)O1 [linezolid]
- MIC [3, 32]: 4 µg/mL (≈ 11.9 µM)
- MIC [6]: 1 µg/mL (≈ 2.96 µM)
- MIC [7]: 1 µg/mL (≈ 2.96 µM)
- MIC [8]: 2 µg/mL (≈ 5.93 µM)
- MIC [9]: 2 µg/mL (≈ 5.93 µM)
- MIC [10]: 32 µg/mL (≈ 94.9 µM)
- MIC [11]: 32 µg/mL (≈ 94.9 µM)
- MIC [12]: 2 µg/mL (≈ 5.93 µM)
- MIC [13]: 2 µg/mL (≈ 5.93 µM)
- MIC [14]: 1 µg/mL (≈ 2.96 µM)

SMILES: C[C@@H](O)[C@H]1C(=O)N2C(C(=O)O)=C(S[C@@H]3CN[C@H](C(=O)N(C)C)C3)[C@H](C)[C@H]12 [meropenem, reference compound]
- inhibition of cell-wall biosynthesis (D-[2,3-3H]-alanine incorporation) [24, 33]: 64 ± 2%

SMILES: Cc1onc(-c2ccccc2)c1C(=O)N[C@@H]1C(=O)N2[C@@H]1SC(C)(C)[C@@H]2C(=O)O [oxacillin]
- MIC [3, 32]: 0.25 µg/mL (≈ 0.623 µM)
- MIC [6]: 0.5 µg/mL (≈ 1.25 µM)
- MIC [7]: 32 µg/mL (≈ 79.7 µM)
- MIC [8]: 32 µg/mL (≈ 79.7 µM)
- MIC [9]: 512 µg/mL (≈ 1280 µM)
- MIC [10]: 512 µg/mL (≈ 1280 µM)
- MIC [11]: 512 µg/mL (≈ 1280 µM)
- MIC [12]: 512 µg/mL (≈ 1280 µM)
- MIC [13]: 256 µg/mL (≈ 638 µM)
- MIC [14]: 128 µg/mL (≈ 319 µM)

SMILES: CN[C@H](CC(C)C)C(=O)N[C@H]1C(=O)N[C@@H](CC(N)=O)C(=O)N[C@H]2C(=O)N[C@H]3C(=O)N[C@H](C(=O)N[C@H](C(=O)O)c4cc(O)cc(O)c4-c4cc3ccc4O)[C@H](O)c3ccc(c(Cl)c3)Oc3cc2cc(c3O[C@@H]2O[C@H](CO)[C@@H](O)[C@H](O)[C@H]2O[C@H]2C[C@](C)(N)[C@H](O)[C@H](C)O2)Oc2ccc(cc2Cl)[C@H]1O [vancomycin]
- MIC [3, 32]: 1 µg/mL (≈ 0.69 µM)
- MIC [6]: 1 µg/mL (≈ 0.69 µM)
- MIC [7]: 1 µg/mL (≈ 0.69 µM)
- MIC [8]: 1 µg/mL (≈ 0.69 µM)
- MIC [9]: 2 µg/mL (≈ 1.38 µM)
- MIC [10]: 2 µg/mL (≈ 1.38 µM)
- MIC [11]: 2 µg/mL (≈ 1.38 µM)
- MIC [12]: 512 µg/mL (≈ 353 µM)
- MIC [13]: 64 µg/mL (≈ 44.2 µM)
- MIC [14]: 16 µg/mL (≈ 11 µM)
